“And” between values parts separate entries of the source, which are not always exact repeats. Equal entries are not always repeated.
Experiments:
[1] = type: in vivo, human; details: healthy volunteers, diet rich in fruits, vegetables, tea, and wine
Method in brief: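 Volunteers on a flavonoid-rich diet also took oral flavonoid/isoflavone tablets; urine was sampled 5 h post-dose. Urine was deproteinised with acetonitrile/methanol, hydrolysed with β-glucuronidase/sulfatase (H. pomatia, pH 4.66, 18 h, 37 °C), cleaned by SPE and run on reversed-phase UHPLC (0.05% TFA/acetonitrile gradient, 25 °C, UV 254 and 280 nm). Amounts came from calibration curves in blank urine; identities were confirmed by HPLC–ESI-MS–MS.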

[2] = type: in vivo, human; details: for approximate average daily output in urine: assuming the mean 24-h urine volume is 1.4 L; for AUC(0-inf) / AUC(0-t) / Tmax / half-life: human, urine, po; for percentage excreted in urine within 24 h of the administered dose: within 24 h after ingestion of the tablets
Method in brief: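 Healthy volunteers (21–48 y) took oral flavonoid/isoflavone tablets. Processing: acetonitrile/methanol precipitation, centrifugation, β-glucuronidase/sulfatase (H. pomatia) hydrolysis at pH 4.66 for 18 h at 37 °C, then SPE. Reversed-phase UHPLC used a 0.05% TFA/acetonitrile gradient, UV 254/280 nm, and blank-urine calibration. Kel came from terminal-slope regression; t1/2 = 0.693/Kel.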

[3] = human urine, oral pharmaceutical preparations, n = 6, mean±S.D.

mean concentration in urine [1]	approximate average daily output in urine [2]	C max, peak concentration in urine [2, 3]	percentage excreted in urine within 24 h of the administered dose [2]	SMILES	also measured
5427.34 ng/mL				Oc1cc(O)c2c(c1)OC(c1ccc(O)c(O)c1)C(O)C2 (racemic) [(±)-CA, (±)-catechin]	
2724.26 ng/mL				Oc1cc(O)c2c(c1)O[C@H](c1ccc(O)c(O)c1)[C@H](O)C2 [(−)-EC, (−)-epicatechin]	
	~0.14 mg	228.0 ± 5.34 ng/mL	17%	O=c1c(-c2ccc(O)cc2)coc2cc(O)ccc12 [DA, daidzein]	AUC(0-inf) [2]: 7730 ± 414 µg·h/mL; AUC(0-t) [2]: 7710 ± 410 µg·h/mL; Tmax [2]: 7 h; half-life [2]: 4.43 ± 0.86 h
detected in urine, but not quantified				COc1ccc([C@@H]2CC(=O)c3c(O)cc(O)cc3O2)cc1O [HST, hesperetin]	
73.57 ng/mL				C[C@@H]1O[C@@H](Oc2c(-c3ccc(O)c(O)c3)oc3cc(O)cc(O)c3c2=O)[C@H](O)[C@H](O)[C@H]1O [QUR, quercitrin]	
	~0.19 mg	780.2 ± 10.39 ng/mL	1%	C[C@@H]1O[C@@H](OC[C@H]2O[C@@H](Oc3c(-c4ccc(O)c(O)c4)oc4cc(O)cc(O)c4c3=O)[C@H](O)[C@@H](O)[C@@H]2O)[C@H](O)[C@H](O)[C@H]1O [RUT, rutin]	AUC(0-inf) [2]: 12820 ± 78.9 µg·h/mL; AUC(0-t) [2]: 12810 ± 77.3 µg·h/mL; Tmax [2]: 8 h; half-life [2]: 3.98 ± 0.53 h

SMILES	mean concentration in urine [1]	approximate average daily output in urine [2]	C max, peak concentration in urine [2, 3]	percentage excreted in urine within 24 h of the administered dose [2]	also measured
COc1cc2c(=O)c(-c3ccc(O)cc3)coc2cc1O[C@@H]1O[C@H](CO)[C@@H](O)[C@H](O)[C@H]1O [GLY, glycitin]		~1.73 mg	5482.33 ± 10.78 ng/mL and 5482.3 ± 10.8 ng/mL	30%	T max, time to reach peak concentration ([2]; human urine, oral pharmaceutical preparations, n = 6): 5 h; AUC(0–t), area under the urine concentration–time curve [2, 3]: 86628.8 ± 1769.0 µg·h/mL; AUC(0–∞), area under the urine concentration–time curve [2, 3]: 86678.1 ± 1766.7 µg·h/mL

From publication PMC3044235 (Analytical and Bioanalytical Chemistry, 2010)
